Compound activity from PubChem BioAssay.
CFTR F508del cor = CFTR F508del correction in bronchial cells; CFBE cells, YFP halide quenching; stimulated with forskolin plus potentiator P3; % fluorescence drop versus neutral controls; activity (quench increase), % at 7.58 µM; 350,000 tested, 0.36% active; AID 720511;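 active = mean added fluorescence quench of at least 8% versus neutral control, with both replicates also reaching 8%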;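 also: cells transiently co-express mutant CFTR-F508del with the halide-sensitive YFP; corrector assay measuring rescue of mutant channel to the surface after 24 h compound exposure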
EWS-Fli inh = EWS/Fli transcriptional activity inhibition; A673 NR0B1-luciferase reporter, viability-normalised; inhibition, % at 12.6 µM; 350,000 tested, 0.67% active; AID 651661;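 active = mean inhibition of at least 50% after viability correction, with every replicate also passing that limit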;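 also: firefly luciferase signal divided by Alamar Blue viability fluorescence both relative to DMSO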
PGC1a acetyl inh = PGC1a acetylation modulation, inhibitor mode; U2OS PGC1a acetylation, AlphaScreen anti-acetyl-lysine; with virally co-expressed GCN5 acetyltransferase; inhibition, % at 15.6 µM; 350,000 tested, 0.17% active; AID 651687;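 active = every replicate shows inhibition of at least 40%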;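 also: 0% = neutral control wells and 100% = positive control wells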
FN deposition inh = fibronectin deposition inhibition. AH1F fibroblasts, Alexa488-fibronectin deposition fluorescence, overnight. inhibition, % at 12.6 µM. 350,000 tested, 0.086% active. AID 743247;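 active = mean inhibition across replicates of 30% or more, regardless of how many single replicates reach that level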;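 also: positive control wells lacked labelled fibronectin entirely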
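Test system: AH1F fibroblast monolayer depositing Alexa488-labelled fibronectin into matrix. Input: 10000 cells per well. Technique: fluorescence, ex 485 nm, em 525 nm. Buffer or medium: DMEM plus 2% serum, read in PBS. Timing: 1 h cell adhesion before compound, then overnight fibronectin incubation. Compound: single dose, pinned. Read-out basis: inhibition from reduced deposited-fibronectin fluorescence.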
Env fusion inh = HIV envelope-mediated fusion inhibition. HeLa-JRFL Env/CEM21 cell fusion, luciferase. inhibition, % at 12.3 µM. 360,000 tested, 1.1% active. AID 651610;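 active = mean replicate inhibition score of at least 50 and every replicate individually at or above 50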;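 also: 0% = plate neutral controls and 100% = maraviroc near 300 nM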
PAX8 reporter = PAX8 transcriptional activity inhibition; AID 652154; 360,000 tested, 1.2% active; RMG-I TPO-luciferase reporter, SteadyGlo, 24 h; inhibition, % at 12.6 µM;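 active = mean replicate inhibition at least 60% with every replicate also reaching 60%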;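 also: luciferase light reporting Pax8 driven TPO promoter activity; plate controls were median of neutral control wells for no effect and mitoxantrone controls for full effect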
* = called active by the depositor; / = no result shown; [ ] = remark or other dose. The list is not random: actives were taken first. Their share in the collection is about 2.3%.

SMILES | CFTR F508del cor | EWS-Fli inh | PGC1a acetyl inh | FN deposition inh | Env fusion inh | PAX8 reporter
O=C(CCC(=O)c1cccs1)NCc1cccnc1 | 1.2 | -3.5 | -1.4 | 38.1* | -19.2 | 2.0
CCOc1ccc(C2CC(=O)c3c([nH]c(C(=O)OC)c3C)C2)cc1OC (stereo not drawn) | / | / | -2.8 | / | / | /
CCCNC(=O)C[C@@H]1C[C@H]2c3cc(NC(=O)CN(C)C)ccc3O[C@H]2[C@@H](CO)O1 | -1.9 | -0.7 | 4.7 | 2.6 | 42.2[16.7 µM] | -6.6
Cc1cccc([C@@H]2[C@@H]3C(=O)N(Cc4ccccc4)C(=O)[C@@H]3[C@]3(Cc4ccccc4)C(=O)N(c4ccc(C(F)(F)F)cc4)C(=O)N23)c1 | 1.0 | 0.8 | / | / | 63.8* | 18.0
C/C(CC(=O)NCc1ccco1)=N\NC(=O)COc1ccc(Cl)cc1Cl | 3.4 | 2.4 | -3.9 | 5.6 | -18.9 | 12.3
O=C(NCc1cccs1)c1cc(-c2ccccc2)nn1CC1CC(c2cccc([N+](=O)[O-])c2)=NO1 (stereo not drawn) | 8.6* | 8.6 | -28.1 | -2.6 | 34.9 | 3.1
COc1ccccc1NC(=O)N1[C@@H]2CNC[C@H]1C2c1ccc(-c2cccc(C#N)c2)cc1 (stereo partly drawn) | 3.2 | / | 4.1 | -1.7 | / | /
CC(C)C[C@@H]1COCc2cn(nn2)CC[C@H](Cc2ccc(-c3ccccc3)cc2)C(=O)N1 | / | / | / | -6.5 | / | /
O=Nc1c(O)c2ccccc2c2ccccc12 | -3.1 | 34.9 | 44.7* | 37.9* | 81.2* | 20.1
COc1ccc(/C=C/C(=O)NCCc2ccc(OC)c(OC)c2)cc1 | / | / | / | 2.8 | -7.2 | -4.5
C[C@@H]1C[C@@H]2OC(=O)[C@]3(C)[C@H]2[C@@H](OC3(C)O)[C@]2(C)C(=O)C=C[C@H]12 (stereo partly drawn) | -2.9 | -20.2 | / | 7.7 | -35.1 | -3.7
CCCCOC(=O)c1[nH]c2c(c1C)C(=O)CC(c1cc(OC)c(OC)c(OC)c1)C2 (stereo not drawn) | -0.5 | 28.0 | / | -4.9 | 63.9* | 44.5
O=C(NCC[C@@H]1CC[C@H](NC(=O)C2CC2)[C@H](CO)O1)c1ccc(F)cc1 | 0.1 | -0.4 | -6.9 | / | -4.4[16.7 µM] | /
C[C@@H]1CCCCO[C@@H](CN(C)Cc2ccc(C(F)(F)F)cc2)[C@H](C)CN([C@H](C)CO)C(=O)c2cc(NC(=O)Nc3ccc(F)cc3)ccc2O1 | -1.5 | 11.0 | -15.6 | -5.6 | 59.9*[16.7 µM] | 69.0*
CN(C)c1ccnc2sc(C(N)=O)c(N)c12 | / | / | 47.8* | / | / | /
N#C[C@H]1[C@@H](c2ccc(C#CC3CCCCC3)cc2)[C@@H](CO)N1S(=O)(=O)c1ccccc1 | 2.0 | 30.1 | 2.9 | -2.3 | 2.7[16.7 µM] | 78.7*
COc1ccc([C@@H]2CC=CC[C@H](C)Oc3ccccc3C(=O)N(C)[C@@H](C)C(=O)N2)c(OC)c1 (mixture of isomers) | / | / | / | -3.2 | / | /
CC(C)c1ccc2c(c1)CCC1C(C)(CN)CCCC21C (stereo not drawn) | 0.1 | 58.7* | -2.1 | -2.6 | 7.0 | 40.9
CCCNC(=O)N1C[C@@H](O)COC[C@H]2O[C@@H](CC(=O)N3CCC(Cc4ccccc4)CC3)CC[C@@H]21 | 1.8 | 2.5 | -1.5 | -13.8 | 8.4[16.7 µM] | 6.9
C[C@H]1CN([C@@H](C)CO)C(=O)c2cc(NC(=O)Nc3ccc4c(c3)OCO4)ccc2O[C@H]1CN(C)Cc1ccncc1 | 1.0 | / | -4.7 | 11.1 | 13.0[16.7 µM] | 10.7
C[C@@H]1CN([C@@H](C)CO)C(=O)Cc2cc(NC(=O)Nc3ccc(C(F)(F)F)cc3)ccc2O[C@@H]1CN(C)C(=O)Nc1cccc2ccccc12 | 2.2 | 67.5* | -11.5 | / | -16.0[16.7 µM] | 42.6
OCCCn1c(-c2ccccc2)csc1=Nc1ccccc1 | 4.2 | -11.5 | / | 12.1 | 23.6 | 6.4
CCNC1CCC(Nc2ccnc3cc(Cl)ccc23)CC1 (stereo not drawn) | 1.4 | 4.1 | 1.8 | 6.8 | 74.1* | 19.4
C[C@@H]1CN([C@@H](C)CO)C(=O)c2cccc(N(C)C)c2O[C@H]1CN(C)C(=O)Nc1ccc2c(c1)OCO2 | 1.2 | -4.1 | -0.9 | 10.5 | 3.8[16.7 µM] | -11.8
Cc1nn(C)c(C)c1/C=N/NC(=O)C(C)(C)Oc1ccc(Cl)cc1 | -4.1 | 4.3 | -16.0 | / | / | /
SMILES | CFTR F508del cor | EWS-Fli inh | PGC1a acetyl inh | FN deposition inh | Env fusion inh | PAX8 reporter
O=C(C[C@H]1CC[C@@H](NC(=O)c2cccc(F)c2)[C@H](CO)O1)NCc1ccc(Oc2ccccc2)cc1 | -2.2 | 10.4 | -3.2 | / | 68.7*[16.7 µM] | 45.9
O=C(C[C@H]1C=C[C@H](NC(=O)Nc2ccc(F)cc2)[C@@H](CO)O1)NCCN1CCCC1 | 1.6 | -6.3 | 11.3 | -0.5 | 15.3[16.7 µM] | -2.6
C[C@@H]1CN([C@@H](C)CO)C(=O)Cc2cc(NS(=O)(=O)c3ccccc3)ccc2O[C@H]1CN(C)Cc1ccc(C(F)(F)F)cc1 | -4.0 | / | -1.8 | / | / | 92.2*
O=C(c1cccc(S(=O)(=O)N2CCN(c3ccc(F)cc3)CC2)c1)N1CCCC(C(F)(F)F)C1 (stereo not drawn) | 10.0* | 20.5 | 30.7 | -2.9 | / | 30.6
Cc1ccc(S(=O)(=O)Nc2ccc3c(c2)C(=O)N([C@H](C)CO)C[C@H](C)[C@H](CN(C)S(=O)(=O)c2ccc(Cl)cc2)OCCCC[C@H](C)O3)cc1 | 1.8 | 17.9 | 10.0 | -7.4 | -6.7[16.7 µM] | 65.6*
CO[C@H]1CN(C)C(=O)c2cc(NC(C)=O)ccc2OC[C@@H](C)N(Cc2ccccc2F)C[C@H]1C | -0.8 | -3.1 | -7.5 | -13.2 | 17.1[16.7 µM] | /
O=C(/C=C/Nc1cccc(F)c1)c1ccco1 | / | / | -6.6 | / | -129.8 | /
CCOC(=O)C1=C(CC)Nc2ccccc2N=C1NC(=O)c1cc(C)on1 | 0.0 | 0.1 | -1.4 | -0.2 | / | -5.6
COc1c(F)cccc1C1=CC(=O)C[C@H](c2ccc3c(c2)OCO3)C1 | 3.5 | -5.7 | 0.2 | 1.2 | -8.3 | -15.4
O=S(=O)(Cc1ccccc1)N1[C@@H]2CNC[C@H]1C2c1ccc(/C=C/c2ccccc2)cc1 (stereo partly drawn) | / | / | / | -4.5 | / | /
O=[N+]([O-])c1cccc(NC(=S)Nc2nc(-c3ccccc3Cl)cs2)c1 | 3.0 | 7.3 | / | / | 97.0* | 33.8
COc1cc(OC)c(OC)cc1/C=C1\CC(C)C/C(=C\c2cc(OC)c(OC)cc2OC)C1=O (stereo not drawn) | 2.5 | 5.3 | 17.9 | 16.9 | 17.3 | 74.1*
C[C@H]1CCCCO[C@H](CN(C)C(=O)Nc2cccc3ccccc23)[C@@H](C)CN([C@@H](C)CO)C(=O)c2cc(NC(=O)NC3CCCCC3)ccc2O1 | -3.0 | 17.4 | -1.6 | 10.9 | 61.4*[16.7 µM] | 67.0*
COc1ccccc1N(C(C)=O)C1=C(Cl)C(=O)c2ccccc2C1=O | -7.4 | 56.0* | 5.2 | 42.2* | 15.2 | 116.9*
c1cc2cc(CNc3nc(NCC4CC4)nc4ccsc34)ccc2o1 | -1.2 | 31.3 | / | 6.1 | 80.3* | 26.7
CCCC[C@@H]1CNCCN1CCc1cc(C(F)(F)F)cc(C(F)(F)F)c1 | 1.6 | 13.5 | -17.1 | 0.1 | 39.2 | -7.9
CC(=O)OC1CCC2(C)C(=CCC3C2CCC2(C)C3CC3ON=C(C)C32)C1 (stereo not drawn) | 10.8* | 3.3 | -1.0 | / | -20.4 | 0.6
COC/C=C/C1=CC2=CC(=O)C(C)(OC(=O)c3cnc4ccccc4n3)C(=O)C2=CN1CC(C)C (stereo not drawn) | / | / | 7.8 | / | / | /
COc1ccc2c3c([nH]c2c1)[C@@H](CO)N(C(=O)C1CC1)CC31CN(Cc2nccs2)C1 | 2.2 | -3.3 | / | / | / | 85.9*
